Assay results as given in ChEMBL document CHEMBL1132452, “Synthesis and anticonvulsant activity of novel and potent 2,3-benzodiazepine AMPA/kainate receptor antagonists” (J Med Chem, 1999).

Experiments:
Mus musculus [1] = organism: Mus musculus; assay: The compound was tested for Anticonvulsant activity against Pentylenetetrazole (PTZ) induced seizures in Swiss mice; format: functional
Method in brief: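 Male Swiss mice (20–26 g, 42–48 days) pretreated ip with the compound in 30% DMSO/70% saline, then 45 min later PTZ 85 mg/kg (CD97) sc. Observed for 30 min; protection was absence of clonic spasms lasting at least 5 s. ED50 by Litchfield–Wilcoxon, at least 32 animals.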

Mus musculus [2] = organism: Mus musculus; assay: The compound was tested for Anticonvulsant activity against maximal electroshock (MES) induced seizures in Swiss mice.; format: functional
Method in brief: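 Swiss mice given the compound ip in 30% DMSO/70% saline, then 45 min later ear-clip electroshock (50 mA, 20 ms pulses, 35 Hz, 400 ms). Protection was abolition of tonic hindlimb extension. Four to five doses, 8–10 mice each; ED50 by Litchfield–Wilcoxon.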

[3] = Relative lipophilicity of the compound; format: physicochemical; conditions: reversed-phase TLC, acetone/water 2:1
Method in brief: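 Reversed-phase TLC on plates dried at 105 °C for 1 h. Mobile phase acetone/water 2:1 (v/v). Compound in CHCl3 (3 mg/mL), 1 µL spotted. Five runs, each with a different placement on the plate. Mean Rf converted by Rm = log[(1/Rf) − 1]; higher Rm means higher lipophilicity.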

Mus musculus [4] = organism: Mus musculus; assay: The compound was tested for locomotor deficit (rotarod test) in Swiss mice.
Mus musculus [5] = organism: Mus musculus; assay: The compound was tested for Anticonvulsant activity against audiogenic seizures in DBA/2 mice in tonic phase; format: functional
Method in brief: (§1)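 Male DBA/2 mice (8–12 g, 22–25 days), groups of 10 per dose, given the compound ip in 30% DMSO/70% saline at doses within 3.3–200 µmol/kg. Sound stimulation 30 min later; latency and incidence of seizure phases scored. ED50 per phase by Litchfield–Wilcoxon, at least 32 animals per value.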

Mus musculus [6] = organism: Mus musculus; assay: The compound was tested for Anticonvulsant activity against audiogenic seizures in DBA/2 mice in clonic phase; format: functional; method in brief: as §1
Mus musculus [7] = assay: The compound was tested for Anticonvulsant activity against audiogenic seizures in DBA/2 mice in clonic phase. 30 min after ip administration.; format: functional; conditions: 0.5 h
Method in brief: (§2)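 Time course in male DBA/2 mice (8–12 g, 22–25 days) after ip dosing in 30% DMSO/70% saline, with auditory stimulation at the stated time after injection. Groups of 10 mice per time point; clonic-phase ED50 (95% confidence limits) by Litchfield–Wilcoxon, at least 32 animals per value.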

Mus musculus [8] = organism: Mus musculus; assay: The compound was tested for Anticonvulsant activity against audiogenic seizures in DBA/2 mice after pretreatment with Aniracetam in clonic phase; format: functional
Method in brief: (§3)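 Male DBA/2 mice (8–12 g, 22–25 days) given aniracetam 50 nmol icv 30 min before the ip compound (30% DMSO/saline), i.e. 60 min before auditory stimulation. Clonic or tonic phase incidence scored; ED50 by Litchfield–Wilcoxon, at least 32 animals.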

Mus musculus [9] = organism: Mus musculus; assay: The compound was tested for Anticonvulsant activity against audiogenic seizures in DBA/2 mice after pretreatment with Aniracetam in tonic phase.; format: functional; method in brief: as §3
Mus musculus [10] = organism: Mus musculus; assay: The compound was tested for Anticonvulsant activity against AMPA induced seizures in DBA/2 mice in tonic phase; format: functional
Mus musculus [11] = assay: The compound was tested for Anticonvulsant activity against audiogenic seizures in DBA/2 mice in clonic phase. 60 min after ip administration.; format: functional; conditions: 1 h; method in brief: as §2
Mus musculus [12] = assay: The compound was tested for Anticonvulsant activity against audiogenic seizures in DBA/2 mice in clonic phase. 15 min after ip administration.; format: functional; conditions: 0.25 h; method in brief: as §2
Mus musculus [13] = organism: Mus musculus; assay: The compound was tested for Anticonvulsant activity against KA induced seizures in DBA/2 mice.; format: functional
Mus musculus [14] = assay: The compound was tested for Anticonvulsant activity against audiogenic seizures in DBA/2 mice in clonic phase. 120 min after ip administration.; format: functional; conditions: 2 h; method in brief: as §2
Mus musculus [15] = assay: The compound was tested for Anticonvulsant activity against audiogenic seizures in DBA/2 mice in clonic phase. 45 min after ip administration.; format: functional; conditions: 0.75 h; method in brief: as §2
Mus musculus [16] = organism: Mus musculus; assay: The compound was tested for Anticonvulsant activity against AMPA induced seizures in DBA/2 mice clonic phase.; format: functional
Mus musculus [17] = assay: The compound was tested for Anticonvulsant activity against audiogenic seizures in DBA/2 mice in clonic phase. 90 min after ip administration.; format: functional; conditions: 1.5 h; method in brief: as §2

| Rm [3] | Structure (SMILES) | ED50 (Mus musculus [1]) [µmol/kg] | ED50 (Mus musculus [2]) [µmol/kg] | TD50 (Mus musculus [4]) [µM/kg] | ED50 (Mus musculus [5]) [µmol/kg] | ED50 (Mus musculus [6]) [µmol/kg] | ED50 (Mus musculus [7]) [µmol/kg] | ED50 (Mus musculus [8]) [µmol/kg] | ED50 (Mus musculus [9]) [µmol/kg] | ED50 (Mus musculus [10]) [µmol/kg] | ED50 (Mus musculus [11]) [µmol/kg] | ED50 (Mus musculus [12]) [µmol/kg] | ED50 (Mus musculus [13]) [µmol/kg] | ED50 (Mus musculus [14]) [µmol/kg] | ED50 (Mus musculus [15]) [µmol/kg] | ED50 (Mus musculus [16]) [µmol/kg] | ED50 (Mus musculus [17]) [µmol/kg] |
| --- | --- | --- | --- | --- | --- | --- | --- | --- | --- | --- | --- | --- | --- | --- | --- | --- | --- |
| -0.368 | CCNC(=O)N1N=C(c2ccc(N)cc2)c2cc3c(cc2CC1=O)OCO3 | 68.2 | 52.5 | 134 | 23.8 | 35 |  |  |  |  |  |  |  |  |  |  |  |
| -0.269 | Nc1ccc(C2=NN=C(S)Cc3cc4c(cc32)OCO4)cc1 | 25.2 | 9.79 | 39.8 | 5.09 | 11.8 | 11.8 | 31.4 | 16.3 | 11.5 | 19.6 | 5.9 | 15.6 | > 50 | 13.4 | 15.6 | 45 |
| -0.323 | CCNC(=O)N1N=C(c2cccc(N)c2)c2cc3c(cc2CC1=O)OCO3 | 90.7 | 60.2 | 126 | 32.1 | 44.9 |  |  |  |  |  |  |  |  |  |  |  |
| -0.484 | Nc1cccc(C2=NNC(=O)Cc3cc4c(cc32)OCO4)c1 | 40.5 | 19.3 | 101 | 12.7 | 18 | 18 | 55 | 40.6 | 23.8 | 26.3 | > 50 | 23.2 | > 50 | 19.1 | 29.2 | 47.1 |
| -0.552 | Nc1ccc(C2=NNC(=O)Cc3cc4c(cc32)OCO4)cc1 | 71.8 | 32.1 | 99.1 | 10.9 | 15.4 | 15.4 | 62.6 | 39.6 | 28.5 | 21.3 | 7.55 | 19.6 | > 50 | 18.7 | 37.9 | > 50 |
| -0.181 | CCCNC(=O)N1N=C(c2cccc(N)c2)c2cc3c(cc2CC1=O)OCO3 | > 100 | > 100 | >100 | 63.8 | 85.3 |  |  |  |  |  |  |  |  |  |  |  |
| -0.25 | CCCNC(=O)N1N=C(c2ccc(N)cc2)c2cc3c(cc2CC1=O)OCO3 | > 100 | 76.5 | 182 | 49.2 | 69.4 |  |  |  |  |  |  |  |  |  |  |  |
